In PMC6644768 (ACS Omega, 2018):
Values belong to the compound of their own block, whether it stands above or below them.

What was measured:
Type in all cases: cell-based
[1] = test system: ROS in HeLa cells; assay: Intracellular ROS by DCFDA dye; settings: 6 h, control 2.4 ± 0.1
[2] = test system: tubulin in HeLa cells; assay: Soluble and polymeric tubulin in cells by western blot; settings: 25 nM, control 2.1 ± 0.4
[3] = test system: A549 cells; assay: IC50 determination, sulforhodamine B assay, A549; settings: A549 cell line, 24 h
Outline: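 A549 cells (F-12K medium, 10% FBS) plated at 10 000 cells/well and grown 24 h, then exposed to a range of test compound concentrations for 24 h. Sulforhodamine B read-out: fixation in 50% TCA for 1 h at 4 °C, then 0.4% dye in 1% acetic acid for 1 h, 1% acetic acid washes, and solubilization in 10 mM Tris pH 10.0. Absorbance read at 520 nm. IC50 from nonlinear regression, three independent determinations.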

[4] = test system: MCF-7 cells; assay: IC50 determination, sulforhodamine B assay, MCF-7; settings: MCF-7, one cell cycle
Outline: (§1)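 Sulforhodamine B proliferation assay as run for A549, but with cells exposed to test compound for one cell cycle. Read-out: TCA fixation, dye binding, Tris solubilization, absorbance at 520 nm. IC50 fitted by nonlinear regression; each cell line determined three times independently. Culture media: HeLa and MCF-7 in Eagle's MEM; L929 and B16F10 in DMEM; MCF 10A in DMEM/F12K with 10% FBS, EGF, hydrocortisone and insulin.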

[5] = test system: MCF 10A cells; assay: IC50 determination, sulforhodamine B assay, MCF 10A; settings: one cell cycle
Outline: as §1

[6] = test system: HeLa cells; assay: Mitotic index by Hoechst 33258 staining; settings: 20 nM; control 3 ± 0.6
Outline: (§2)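 HeLa cells exposed to 75 and 200 nM test compound or 20 nM reference agent for 12 h. Cells immunostained for phospho-histone H3 (Ser10), with DNA counterstained by Hoechst 33258. Mitotic index scored either from DNA morphology or as phospho-H3-positive cells. Experiment performed three times; error given as standard deviation.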

[7] = test system: HeLa cells; assay: Mitotic index by phospho-histone H3 staining; settings: 20 nM; control 3 ± 0.2
Outline: as §2

[8] = test system: HeLa cells; assay: PI staining of dead cells; settings: 20 nM, 24 h; control 6%
Outline: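 HeLa cells on coverslips (2.5 × 10^4 cells/well, 24 h) given vehicle (0.1% DMSO), 75 or 200 nM test compound, or 20 nM reference agent for 24 h. Plates centrifuged at 2500 rpm for 15 min and washed in PBS. Cells stained with propidium iodide for 15 min at room temperature in the dark and imaged. PI-positive cells counted as a percentage. Two independent sets.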

[9] = test system: A549 cells; assay: Scratch wound healing assay; settings: 100 nM

Structure (SMILES): OO [Compound H2O2, H2O2]
- fluorescence intensity of DCFDA per cell ([1]; 100 μM): 4.5 ± 0.2

Structure (SMILES): CC[C@]1(O)C[C@@H]2CN(CCc3c([nH]c4ccccc34)[C@@](C(=O)OC)(c3cc4c(cc3OC)N(C)[C@H]3[C@@](O)(C(=O)OC)[C@H](OC(C)=O)[C@]5(CC)C=CCN6CC[C@]43[C@@H]65)C2)C1 [vinblastine]
- ratio of polymeric to soluble tubulin [2]: 1.4 ± 0.9

- IC50 [3]: 0.112 ± 0.007 µM
- IC50 [4]: 0.018 ± 0.003 µM
- IC50 [5]: 0.144 ± 0.031 µM
Structure (SMILES): COc1ccc(/C=C\c2cc(OC)c(OC)c(OC)c2)cc1O [CA-4, combretastatin A-4]
- mitotic index, Hoechst staining [6]: 40 ± 1.2
- mitotic index, phospho-histone staining (percentage of mitotic cells) [7]: 38 ± 0.3%
- PI-stained positive cells [8]: 87%
- fluorescence intensity of DCFDA per cell ([1]; 20 nM): 3.6 ± 0.4
- inhibition of migration of A549 cells ([9]; 10 h): 77 ± 5%
- rate of migration ([9]; vehicle 3 ± 0.7): 0.4 ± 0.2 μm/h
